{"data": "Experimental data gathered from unrelated publications", "target": "Wee1-like protein kinase (WEE1, Homo sapiens, UniProt P30291)", "note": "Each line is one published result; the experiments were not run side by side."}
{"Structure (SMILES)": "CNc1cc(Oc2cc(C(=O)Nc3cc(N4CCN(C)CC4)cc(C(F)(F)F)c3)ccc2C)ncn1", "assay": "target engagement in cells, inhibitor, chemoproteomics", "test system": "Huh-7", "setting": "1 µM", "quantity": "inhibition", "value": "-10.9%"}
{"Structure (SMILES)": "CC1=C(C#N)[C@@H](c2ccc3[nH]nc(C)c3c2)C(C#N)=C(c2ccc(Cl)cc2)N1", "assay": "cell-free assay, competition with immobilised ligand", "setting": "1 µM", "quantity": "remaining binding", "value": "100%"}
{"Structure (SMILES)": "O=C1NC(=O)c2cc(Nc3ccc(F)cc3)c(Nc3ccc(F)cc3)cc21", "assay": "cell-free assay", "setting": "0.5 µM", "quantity": "remaining signal", "value": "99.6%"}
{"Structure (SMILES)": "C[C@H](NC(=O)c1cnc2n1[C@](C)(Cc1ccc(C#N)cc1)C(=O)N2c1cc(Cl)c(F)c(Cl)c1)C(=O)NC1(c2ccccn2)CC1", "assay": "cell-free assay, competition with immobilised ligand", "setting": "1 µM", "quantity": "remaining binding", "value": "100%"}
{"Structure (SMILES)": "CC(C)(C)c1nc(-c2cccc(NS(=O)(=O)c3c(F)cccc3F)c2F)c(-c2ccnc(N)n2)s1", "assay": "enzyme activity, inhibitor, radiometric", "setting": "1 µM", "quantity": "remaining activity", "value": "91%"}
{"Structure (SMILES)": "CN(c1nccc(-c2cnn3ncccc23)n1)C1CC1", "assay": "binding", "setting": "1 µM", "quantity": "remaining binding", "value": "100%"}
{"Structure (SMILES)": "Cc1cnc(NC2CCOCC2)nc1-n1cnc(C(=O)NC(CN)c2cc(F)cc(Cl)c2)c1 (stereo not shown)", "assay": "enzyme activity, inhibitor, radiometric", "setting": "1 µM", "quantity": "remaining activity", "value": "101%"}
{"Structure (SMILES)": "O=C(Nc1cnn(-c2csc(C(=O)NC3COC3)c2)c1)Nc1c(F)cccc1Cl", "assay": "enzyme activity, inhibitor", "setting": "5 µM", "quantity": "remaining activity", "value": "85.2%"}
{"Structure (SMILES)": "Cc1ccc(Nc2nccc(N(C)c3ccc4c(C)n(C)nc4c3)n2)cc1S(N)(=O)=O", "assay": "enzyme activity, inhibitor", "setting": "0.5 µM", "quantity": "remaining activity", "value": "95.3%"}
{"Structure (SMILES)": "COc1cc(Cl)c(C(=O)N[C@@H](CN[C@H]2CC[C@@H](N)CC2)Cc2ccc(C#N)cc2)cc1-c1ccc(CN[C@H](C)c2ccc(C)cc2)o1", "assay": "enzyme activity, inhibitor", "setting": "1 µM", "quantity": "remaining activity", "value": "102%"}
{"Structure (SMILES)": "Cc1c(C(=O)O)cc(-c2ccc(C3CCNCC3)cc2)c2ccc(-c3ccc(C(F)(F)F)cc3)cc12", "assay": "binding, competition with immobilised ligand", "setting": "1 µM", "quantity": "remaining binding", "value": "80%"}
{"Structure (SMILES)": "N#CCCc1ccc2c(c1)-c1[nH]c3ccc([N+](=O)[O-])cc3c1CC(=O)N2", "assay": "cell-free assay", "setting": "0.5 µM", "quantity": "remaining signal", "value": "100%"}
{"Structure (SMILES)": "O=C(O)[C@H]1[C@H](Cn2nnc3ccccc3c2=O)CC[C@@H]1C(=O)c1ccc(OCCC2CCOCC2)cc1", "assay": "cell-free assay, competition with immobilised ligand", "setting": "1 µM", "quantity": "remaining binding", "value": "100%"}
{"Structure (SMILES)": "COc1cc2c(Nc3ccc(Br)cc3F)ncnc2cc1OCC1CCN(C)CC1", "assay": "cell-free assay", "setting": "0.5 µM", "quantity": "remaining signal", "value": "95.1%"}
{"Structure (SMILES)": "Nc1cnc(N2CCc3cc(S(=O)(=O)Nc4c(F)cc(Cl)cc4F)cc(N4CCCC4=O)c32)nc1", "assay": "cell-free assay, competition with immobilised ligand", "setting": "1 µM", "quantity": "remaining binding", "value": "72%"}
{"Structure (SMILES)": "Cc1ccc(C(=O)Nc2ccc(CN3CCN(C)CC3)c(C(F)(F)F)c2)cc1C#Cc1cnc2cccnn12", "assay": "enzyme activity, inhibitor", "setting": "23.5 nM", "quantity": "remaining activity", "value": "100%"}
